Reference: ChEMBL document CHEMBL1147085, “Metabolism and pharmacokinetics of a novel Src kinase inhibitor TG100435 ([7-(2,6-dichloro-phenyl)-5-methyl-benzo[1,2,4]triazin-3-yl]-[4-(2-pyrrolidin-1-yl-ethoxy)-phenyl]-amine) and its active N-oxide metabolite TG100855 …” (Drug Metab Dispos, 2007)

Key:
[1] = AUC (0 to infinity) in Sprague-Dawley rat at 30 mg/kg, po; assay type: ADME, organism-based; set-up: time infinity, dose 30 mg/kg, route oral; details: plasma
Rattus norvegicus [2] = assay: AUC (0 to infinity) in Sprague-Dawley rat assessed as AUC of ([7-(2,6-Dichloro-phenyl)-5-methyl-benzo[1,2,4]triazin-3-yl]-[4-(2-pyrrolidin-1-yl-ethoxy)-phenyl]-amine) at 5 mg/kg, iv; assay type: ADME, organism-based, Plasma; set-up: time infinity, dose 5 mg/kg, route intravenous; details: in vivo
Rattus norvegicus [3] = assay: Bioavailability in Sprague-Dawley rat assessed as bioavailability of ([7-(2,6-Dichloro-phenyl)-5-methyl-benzo[1,2,4]triazin-3-yl]-[4-(2-pyrrolidin-1-yl-ethoxy)-phenyl]-amine) at 25 mg/kg, po; details: in vivo
[4] = AUC (0 to infinity) in BALB/c mouse at 40 mg/kg, po; assay type: ADME, organism-based; set-up: time infinity, dose 40 mg/kg, route oral; details: plasma
In short: (§1)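 Male BALB/c mice (~25 g); fasted overnight for single p.o. dosing, not fasted for i.v. or i.p. dosing. Composite blood sampling, n=3 per time point: 5, 15, 30 min, 1, 3, 6, 24, 48 hr after i.v. dose; 0.5, 1, 3, 5, 8, 24, 30, 48 hr after p.o. or i.p. dose. Heparinized plasma, both parent and N-oxide measured by LC/MS/MS (MRM 494.2/98.1 and 510.2/98.1); non-compartmental analysis, AUC by linear trapezoidal rule.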

[5] = Clearance in BALB/c mouse at 5 mg/kg, ip; assay type: ADME, organism-based; set-up: dose 5 mg/kg, route intraperitoneal; details: in vivo; in short: as §1
Rattus norvegicus [6] = assay: Tmax in Sprague-Dawley rat assessed as Tmax of ([7-(2,6-Dichloro-phenyl)-5-methyl-benzo[1,2,4]triazin-3-yl]-[4-(2-pyrrolidin-1-yl-ethoxy)-phenyl]-amine) at 25 mg/kg, po; details: in vivo
[7] = Cmax in Sprague-Dawley rat at 25 mg/kg, po; assay type: ADME, organism-based; set-up: dose 25 mg/kg, route oral; details: in vivo
[8] = target: Tyrosine-protein kinase Lyn (Homo sapiens, UniProt P07948); assay: Inhibition of Lyn by luminescence based kinase assay
Chain of Tyrosine-protein kinase Lyn (P07948 whole entry): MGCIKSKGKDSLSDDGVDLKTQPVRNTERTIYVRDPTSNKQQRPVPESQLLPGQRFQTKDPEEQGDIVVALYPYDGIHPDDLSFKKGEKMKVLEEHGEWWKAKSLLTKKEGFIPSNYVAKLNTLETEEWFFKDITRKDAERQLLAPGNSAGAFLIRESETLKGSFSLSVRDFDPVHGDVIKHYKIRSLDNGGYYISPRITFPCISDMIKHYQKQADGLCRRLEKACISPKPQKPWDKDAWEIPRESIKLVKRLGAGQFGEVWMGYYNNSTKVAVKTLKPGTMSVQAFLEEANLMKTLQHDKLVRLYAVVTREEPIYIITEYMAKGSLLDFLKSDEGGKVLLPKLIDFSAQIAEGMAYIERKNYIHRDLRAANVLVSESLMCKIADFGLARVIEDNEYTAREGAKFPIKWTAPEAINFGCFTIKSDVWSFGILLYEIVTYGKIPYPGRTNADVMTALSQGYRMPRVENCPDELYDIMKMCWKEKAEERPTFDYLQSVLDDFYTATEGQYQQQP

[9] = Bioavailability in Sprague-Dawley rat at 25 mg/kg, po; assay type: ADME, organism-based; details: in vivo
Mus musculus [10] = assay: Maximal plasma concentration of TG100435 in BALB/C mice after 25 mg/kg oral dose of TG100855; assay type: ADME, organism-based; set-up: dose 25 mg/kg, route oral; details: in vivo; in short: as §1
[11] = Bioavailability in BALB/c mouse at 25 mg/kg, po; assay type: ADME, organism-based; details: in vivo
[12] = Half life in BALB/c mouse at 5 mg/kg, iv; assay type: ADME, organism-based; set-up: dose 5 mg/kg, route intravenous; details: in vivo; in short: as §1
[13] = Clearance in BALB/c mouse at 5 mg/kg, iv; assay type: ADME, organism-based; set-up: dose 5 mg/kg, route intravenous; details: in vivo; in short: as §1
Ephrin type-B receptor 4 = target: T1, Ephrin type-B receptor 4 (Homo sapiens, UniProt P54760); assay: Inhibition of EphB4 by luminescence based kinase assay
T1 sequence (P54760 whole entry): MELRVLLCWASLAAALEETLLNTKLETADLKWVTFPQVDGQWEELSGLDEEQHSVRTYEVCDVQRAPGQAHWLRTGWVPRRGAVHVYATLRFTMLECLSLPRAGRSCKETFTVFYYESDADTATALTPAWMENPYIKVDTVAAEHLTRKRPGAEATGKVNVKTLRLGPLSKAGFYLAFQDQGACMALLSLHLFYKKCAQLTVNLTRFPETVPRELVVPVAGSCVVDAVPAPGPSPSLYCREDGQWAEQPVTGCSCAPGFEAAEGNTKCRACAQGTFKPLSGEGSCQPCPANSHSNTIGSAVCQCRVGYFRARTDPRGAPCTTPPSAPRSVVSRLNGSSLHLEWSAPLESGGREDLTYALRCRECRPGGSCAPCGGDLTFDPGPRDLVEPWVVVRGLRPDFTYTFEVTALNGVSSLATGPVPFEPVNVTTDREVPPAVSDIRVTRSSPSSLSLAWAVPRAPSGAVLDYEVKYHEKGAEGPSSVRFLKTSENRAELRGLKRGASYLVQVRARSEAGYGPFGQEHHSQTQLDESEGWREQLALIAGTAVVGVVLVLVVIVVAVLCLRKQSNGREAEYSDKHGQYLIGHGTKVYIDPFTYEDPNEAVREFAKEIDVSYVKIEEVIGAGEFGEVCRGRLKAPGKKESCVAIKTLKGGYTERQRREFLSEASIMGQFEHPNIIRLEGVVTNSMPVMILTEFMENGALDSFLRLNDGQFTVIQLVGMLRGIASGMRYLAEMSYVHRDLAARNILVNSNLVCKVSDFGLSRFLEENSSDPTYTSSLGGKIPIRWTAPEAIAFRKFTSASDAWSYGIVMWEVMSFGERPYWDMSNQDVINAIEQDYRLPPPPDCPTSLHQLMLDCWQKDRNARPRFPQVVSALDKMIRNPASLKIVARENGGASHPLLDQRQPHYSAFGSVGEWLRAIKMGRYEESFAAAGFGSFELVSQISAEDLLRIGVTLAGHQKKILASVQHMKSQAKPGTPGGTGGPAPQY

[14] = Half life in BALB/c mouse at 5 mg/kg, ip; assay type: ADME, organism-based; set-up: dose 5 mg/kg, route intraperitoneal; details: in vivo; in short: as §1
Mus musculus [15] = assay: AUC (0 to last) in BALB/c mouse assessed as AUC of ([7-(2,6-Dichloro-phenyl)-5-methyl-benzo[1,2,4]triazin-3-yl]-[4-(2-pyrrolidin-1-yl-ethoxy)-phenyl]-amine) at 25 mg/kg, po; details: in vivo
[16] = Tmax in BALB/c mouse at 25 mg/kg, po; assay type: ADME, organism-based; set-up: dose 25 mg/kg, route oral; details: in vivo
[17] = Tmax in Sprague-Dawley rat at 25 mg/kg, po; assay type: ADME, organism-based; set-up: dose 25 mg/kg, route oral; details: in vivo
[18] = Cmax in BALB/c mouse at 25 mg/kg, po; assay type: ADME, organism-based; set-up: dose 25 mg/kg, route oral; details: in vivo; in short: as §1
[19] = AUC (0 to last) in BALB/c mouse at 25 mg/kg, po; assay type: ADME, organism-based; set-up: time 0 - last, dose 25 mg/kg, route oral; details: plasma; in short: as §1
[20] = target: Tyrosine-protein kinase Lck (Homo sapiens, UniProt P06239); assay: Inhibition of Lck by luminescence based kinase assay
Chain of Tyrosine-protein kinase Lck (P06239 whole entry): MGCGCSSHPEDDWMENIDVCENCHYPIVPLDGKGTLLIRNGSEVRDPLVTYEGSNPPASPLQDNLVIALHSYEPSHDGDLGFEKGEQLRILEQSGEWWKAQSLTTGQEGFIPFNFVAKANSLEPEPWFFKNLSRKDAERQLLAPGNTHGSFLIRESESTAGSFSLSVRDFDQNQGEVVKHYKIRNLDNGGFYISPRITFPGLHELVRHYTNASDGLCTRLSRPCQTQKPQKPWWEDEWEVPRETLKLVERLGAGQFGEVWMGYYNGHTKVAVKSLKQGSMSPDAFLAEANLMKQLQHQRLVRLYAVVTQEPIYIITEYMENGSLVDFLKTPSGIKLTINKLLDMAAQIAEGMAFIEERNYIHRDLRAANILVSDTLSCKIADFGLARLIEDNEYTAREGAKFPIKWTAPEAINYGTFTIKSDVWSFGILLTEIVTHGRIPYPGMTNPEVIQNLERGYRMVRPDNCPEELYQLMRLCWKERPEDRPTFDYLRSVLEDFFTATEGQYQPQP

[21] = Volume of distribution in BALB/c mouse at 5 mg/kg, iv; assay type: ADME, organism-based; set-up: dose 5 mg/kg, route intravenous; details: in vivo
[22] = Clearance in Sprague-Dawley rat at 5 mg/kg, ip; assay type: ADME, organism-based; set-up: dose 5 mg/kg, route intraperitoneal; details: in vivo
[23] = Clearance in Sprague-Dawley rat at 5 mg/kg, iv; assay type: ADME, organism-based; set-up: dose 5 mg/kg, route intravenous; details: in vivo

Cc1cc(-c2c(Cl)cccc2Cl)cc2nnc(Nc3ccc(OCC[N+]4([O-])CCCC4)cc3)nc12
AUC(0-inf) [1]: 9310 ng·h/mL
AUC (Rattus norvegicus [2]): 539 ng·h/mL
F (Rattus norvegicus [3]): 3.1%
AUC(0-inf) [4]: 13400 ng·h/mL
CL/F [5]: 11.6 mL/min/kg
Tmax (Rattus norvegicus [6]): 4 h
Cmax [7]: 160 ng/mL
Ki [8]: 4.19 nM
bioavailability [9]: 1.6%
Cmax (Mus musculus [10]): 113 ng/mL
bioavailability [11]: 3.5%
half-life [12]: 0.9 h
clearance [13]: 15.6 mL/min/kg
Ki (Ephrin type-B receptor 4): 7.27 nM
half-life [14]: 2.8 h
AUC (Mus musculus [15]): 1740 ng·h/mL
Tmax [16]: 1 h
Tmax [17]: 3.5 h
Cmax [18]: 171 ng/mL
AUC(0-t) [19]: 912 ng·h/mL
Ki [20]: 11.7 nM
Vd [21]: 1.2 L/kg
CL/F [22]: 17 mL/min/kg
clearance [23]: 13.8 mL/min/kg
